Screening data (PubChem)
Sampled rows, rich in hits. Any-hit rate of the full collection: about 2.9%.
Cneo AK release – causes C. neoformans cell lysis. adenylate kinase release luminescence, 4 h; normalised: neutral wells 0, clomiphene wells 100. lysis activity, % at 15 µM. 360,000 tested, 0.2% active;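 active means mean lysis activity across replicates of at least 80%, whatever share of replicates individually reach that level; inactive means mean lysis activity below 80%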
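read-out = cell lysis signal | test system = log-phase Cryptococcus neoformans yeast cells | input = cells at 5 × 10^6 per mL | medium = fresh YPD growth medium | signal = luminescent adenylate kinase detection reagent | timing = 4 h at 37 °C static, read 1 h later | dosing = single dose | controls = Clomiphene as positive lysis control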
PGC1a acetyl inh – modulators of PGC1a acetylation | U2OS PGC1a acetylation, AlphaScreen anti-acetyl-lysine; with virally co-expressed GCN5 acetyltransferase | inhibition, % at 15.6 µM | 350,000 tested, 0.17% active;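 active means every replicate shows inhibition of at least 40%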;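 further: 0% = neutral control wells and 100% = positive control wells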
PglD inh – PglD (C. jejuni) enzyme inhibition; 360,000 tested, 0.098% active; inhibition, % at 12.5 µM; purified PglD enzyme, DTNB colorimetric CoA detection; AID 602405; in the data active means inhibition above about 16%, passing the limit was not always enough
rRNA inh HTS – inhibits bacterial ribosomal RNA function over humanized ribosomes; AID 720706; GFP signal change (wild-type ribosome), % (no concentration beside the values); E. coli WT GFP vs humanized-ribosome RFP mutants, fluorescence, 24 h; active compounds read low; DMSO median 0, no signal -100; 350,000 tested, 1.6% active;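 active means significant combined selectivity score with lowered wild-type GFP, culture density cut under 30%, mutant RFP and density less affected; inactive means any of these conditions unmet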
Vif imaging – blocks HIV Vif function; HEK293T cells, Vif self-association by quenched fluorescence, imaging, 24 h; inhibition, % at 7.49 µM; 340,000 tested, 0.35% active; AID 602346; in the data active means inhibition above about 50%, passing the limit was not always enough
FGF22 binding – FGF22 (human) thermal shift binding | 340,000 tested, 1.5% active | activity (Tm shift, normalised), % at 9.99 µM | AID 651658 | Q9HCT0 | recombinant FGF22 thermal shift, SYPRO orange fluorescence; percent of sucrose octasulfate shift, DMSO zero;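 active means mean Tm shift, scaled 0 neutral to 100 positive control, at about 1.3% or above, every replicate too, limit read from the data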
Target sequence (Q9HCT0 whole entry, looked up): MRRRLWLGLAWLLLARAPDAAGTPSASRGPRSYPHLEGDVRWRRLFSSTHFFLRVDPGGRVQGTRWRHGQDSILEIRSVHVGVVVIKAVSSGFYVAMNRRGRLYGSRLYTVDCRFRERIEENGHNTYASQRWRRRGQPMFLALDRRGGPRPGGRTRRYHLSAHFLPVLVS
The depositor's hits bear a star; / = not tested or not shown; ! = not confirmed by another sample.

SMILES	Cneo AK release	PGC1a acetyl inh	PglD inh	rRNA inh HTS	Vif imaging	FGF22 binding
COc1ccc(C(=O)Nc2ccc(N3CCN(C(=O)C(C)C)CC3)cc2)cc1[N+](=O)[O-]	/	/	/	/	63.5*	/
C[C@H](CO)N1C[C@H](C)[C@@H](CN(C)S(=O)(=O)c2ccccc2)Oc2ccc(N(C)C)cc2C1=O	-0.1	14.8	-1.6	-2.9	/	-0.2
CC1CCCC(NC(=O)CN2C(=O)COc3ccccc32)C1C (stereo not drawn)	1.4	6.7	0.9	11.6	-2.6	0.1
Cc1nn(-c2ccccc2)c(C)c1-c1cc(C(=O)N/N=C/c2ccc(O)cc2)[nH]n1	/	3.9	/	-24.4*	-1.6	0.0
CNC(=O)C(=O)Nc1ccc2c(c1)N(S(=O)(=O)c1cccs1)CCC2	-0.1	/	5.7	-1.7	/	-0.2
C[C@H]1CN([C@@H](C)CO)C(=O)c2cc(C3=CCCC3)cnc2O[C@@H]1CN(C)C(=O)C1CC1	/	-3.0	/	2.7	/	/
COC(=O)/C(C#N)=C/c1c[nH]c2ccccc12	/	/	/	-22.1*	-3.2	0.0
C=CCn1c(SCC(=O)Nc2ccccc2-c2ccccc2)nc2cc(C(=O)O)ccc2c1=O	/	0.8	/	-17.4	-5.1	43.3*
O=C(OCc1c(-c2ccccc2)ncc2ccccc12)c1ccc(Br)cc1	1.7	-10.4	3.2	6.4	-3.4	0.1
CCC(=O)N1CC(=O)N2[C@@H](CO)[C@@H](c3ccc(C#CC4CCCCC4)cc3)[C@@H]2C1	/	0.1	/	0.9	/	-0.5
O=C(O)c1cc(-c2ccc3c(c2)OCCO3)n[nH]1	-0.1	3.5	1.2	10.4	0.2	43.5*
COc1ccc(CNC(=O)NCCc2c[nH]c3ccccc23)cc1	-1.1	9.4	13.0	-4.7	8.3	0.0
O=[N+]([O-])c1c(Nc2ccc(O)cc2)cc(N2CCOCC2)c2nonc12	/	/	/	-0.2	6.9	44.0*
Cc1ccccc1CSCc1nc2ccccc2[nH]1	/	/	/	-22.2*	-1.2	0.3
C[C@@H]1CN([C@H](C)CO)C(=O)c2cc(-c3ccccc3F)cnc2O[C@@H]1CN(C)Cc1ccccc1F	-3.4	9.7	0.0	-1.0	/	0.1
C[C@H]1CN([C@@H](C)CO)S(=O)(=O)c2ccc(C#CC3CCCC3)cc2O[C@@H]1CN(C)Cc1cccnc1	-6.7	-1.6	-2.3	-14.0	/	-0.7
Cc1ccc(CC(=O)c2ccc(Cl)cc2)cc1	2.7	-1.4	2.3	13.2	-12.7	0.0
C[C@@H]1CCCCO[C@H](CN(C)C(=O)CCCN(C)C)[C@H](C)CN([C@@H](C)CO)C(=O)c2cc(NC(=O)C3CCCCC3)ccc2O1	-1.8	1.5	-3.4	0.2	/	-0.1
CCC1(CC)NC(=O)N(CC(=O)Nc2ccc(OCc3ccccc3)cc2)C1=O	0.1	5.5	-1.4	0.9	54.9*	0.0
COCC(=O)N[C@@H]1CC[C@H](CC(=O)NCc2ccccc2OC)O[C@@H]1CO	-0.5	-0.3	5.2	-0.6	/	0.0
Cc1ccc(S(=O)(=O)Nc2ccc3c(c2)CC(=O)N([C@H](C)CO)C[C@@H](C)[C@H](CN(C)C(=O)Nc2cccc4ccccc24)O3)cc1	0.5	-14.9	-1.2	-0.5	/	0.0
C[C@@H]1CN([C@H](C)CO)C(=O)c2cc(NC(=O)Cc3cn(C)c4ccccc34)ccc2O[C@@H]1CN(C)C(=O)Nc1ccccc1	6.6	107.6*	-0.5	3.5	/	0.1
CCCC#Cc1cnc2c(c1)C(=O)N([C@@H](C)CO)C[C@H](C)[C@@H](CN(C)S(=O)(=O)c1cn(C)cn1)O2	-3.3	-5.2	-0.7	3.7	/	0.2
O=C(N[C@H]1CC[C@H](CCNS(=O)(=O)c2ccc(Cl)cc2)O[C@@H]1CO)c1cccc(F)c1	0.7	2.3	2.7	-25.2*!	/	-0.1
C[C@H]1CN([C@@H](C)CO)C(=O)c2cc(NC(=O)CCN3CCOCC3)ccc2O[C@@H]1CN(C)Cc1ccc(C(=O)O)cc1	102.6*	-0.6	-1.4	3.4	/	-0.1
SMILES	Cneo AK release	PGC1a acetyl inh	PglD inh	rRNA inh HTS	Vif imaging	FGF22 binding
CCc1nc(NC(=O)NS(=O)(=O)c2ccccc2C(=O)OC)nc(OC)n1	/	/	/	6.6	1.3	42.9*
COc1ccc(OCC(=O)N2CCN(S(=O)(=O)c3ccc(Cl)s3)CC2)cc1	0.2	-5.4	4.2	/	-10.3	0.1
CCC1(C)COC(C)(CC(=O)NNC(=O)Nc2ccccc2)OC1 (stereo not drawn)	/	/	/	/	-2.9	43.5*
CCCNC(=O)Nc1ccc2c(c1)C(=O)N(C)C[C@@H](OC)[C@H](C)CN(C(=O)CC)[C@@H](C)CO2	1.5	-9.3	-1.1	0.6	/	/
CCCCN(Cc1cc2cc(OC)ccc2[nH]c1=O)S(=O)(=O)c1ccc(C)cc1	2.0	15.6	5.1	-10.0	-4.7	-0.2
CN(c1ccccc1)c1ccc(/C=C(/CCC(=O)O)c2nc3ccccc3s2)cc1[N+](=O)[O-]	/	/	/	-33.3	2.3	-0.3
Cc1onc(-c2ccccc2)c1C(=O)NC(=S)NNC(=O)c1ccco1	7.3	6.6	-0.9	-54.0	3.8	0.0
CCOc1cccc2sc(N(CCN(CC)CC)C(=O)c3ccc(S(=O)(=O)N4CCCCC4)cc3)nc12	/	/	/	-3.6	/	0.2
COc1cc(OC)nc(Oc2ccccc2C(=O)Oc2cccc(C)c2)n1	-0.9	-15.4	-1.2	/	73.9*	/
CC(C)[C@H]1COCc2cn(nn2)CC[C@@H](Cc2ccc(Cl)cc2)C(=O)N1	/	/	/	-0.1	/	/
O=C(NCC1CC1)Nc1ccccc1F	-2.2	82.8*	-1.3	2.2	-6.4	0.1
O=C(/C=C/c1ccccc1O)c1ccc(Cl)cc1	/	/	/	-59.8	-3.5	0.9
CCCNC(=O)Cn1c(=O)/c(=C/c2ccc(-c3cccc([N+](=O)[O-])c3)o2)s/c1=C\C(=O)C(C)(C)C	5.2	-6.2	-1.1	10.6	13.1	43.7*
O=C(CN1C(=O)NC2(CCCc3ccccc32)C1=O)c1ccccc1F (stereo not drawn)	1.9	-3.7	-8.4	-34.8*	8.9	-0.1
Cc1cccc2cc(COC(=O)c3ccco3)c(=O)[nH]c12	2.4	3.1	-2.4	/	63.6*	/
COCCNC(=O)COc1ncnc2scc(-c3ccc(F)cc3)c12	/	/	/	-1.2	-1.5	43.4*
COc1ccccc1NC(=O)N[C@H]1CC[C@H](CCNC(=O)Cc2ccccn2)O[C@H]1CO	5.0	-5.2	2.8	0.8	/	0.0
COC(=O)C1=C(C)N(Cc2ccc(C(F)(F)F)cc2)C(=NCc2ccccc2)NC1c1ccc(Cl)cc1 (stereo not drawn)	/	/	/	-41.7*	/	42.1
